According to paper PMC8404201 (Journal of Medicinal Chemistry, 2021):
Entries after “also recorded” stand apart in the source; their conditions may differ.

Legend:
[1] = Pilot mouse pharmacokinetic study; type: in vivo, BALB/c mice; conditions: mice; for gross toxicity after single IV dose: single low-dose 10 mg/kg IV
[2] = Tolerability of repeated daily IP injection in mice; type: in vivo; conditions: 10 sequential daily IP injections, 10 mg/kg (34 in 100% DMSO)
Procedure, shortened: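 Mice got 10 sequential daily IP injections of test compound dissolved in 100% DMSO. They were monitored for clinical adverse signs.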

Structure (SMILES) | gross toxicity after single IV dose [1] | tolerability / adverse events after repeated daily IP injection [2] | apparent oral bioavailability (F) ([1]; PO vs IV, 10 mg/kg)
CN(C)c1ccc2cc(-c3cc(Cl)cc(Cl)c3)c(N)nc2c1 [Compound 27, 3-[3,5-Dichlorophenyl]-N^7,N^7-dimethylquinoline-2,7-diamine] | no gross toxicity | not observed; also recorded: tolerable | 
CN(C)c1ccc2cc(-c3cn(C)c4ccccc34)c(N)nc2c1 [Compound 34, 3-[3-(N-Methylindolyl)-N^7,N^7-dimethyl]-2,7-quinolinediamine] | no gross toxicity | toxic | < 20%
